Source: PubChem (The Scripps Research Institute Molecular Screening Center)
Sampled rows, rich in hits. Any-hit rate of the full collection: about 2.8%.
PAFAH1B2 inh – blocks human PAF acetylhydrolase 1b catalytic subunit 2; P68402; recombinant PAFAH1B2, FP-rhodamine activity probe, fluorescence polarization; inhibition, % at 3.39 µM; 340,000 tested, 1.2% active; AID 492953;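 active = inhibition above the mean of all tested compounds plus 3 SD, cut at about 24% in these data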;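 also: 0% = enzyme with DMSO and 100% = wells lacking PAFAH1B2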
PAFAH2 inh – PAFAH2 (human) inhibition | Q99487 | recombinant PAFAH2, FP-rhodamine activity probe, fluorescence polarization | inhibition, % at 3.39 µM | 340,000 tested, 0.99% active | AID 492956;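 active = inhibition above the mean over all tested compounds plus 3 SD, cut at about 30% in these data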;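 also: inhibitors block probe labeling of enzyme so polarization drops; 0% = enzyme with DMSO and 100% = wells lacking PAFAH2 protein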
ASAP1 inh – inhibitors of human ASAP1 ArfGAP activity; Q9ULH1; ASAP1-stimulated ARF1 GTP hydrolysis, GDP FP detection; inhibition, % at 16.5 µM; 360,000 tested, 0.19% active; in the data active = inhibition above about 25%;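 also: 0% = vehicle with enzyme and substrate and 100% = no enzyme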
ARFGAP1 inh – inhibitors of rat ARFGAP1. Q62848. inhibition, % at 16.5 µM. Arfgap1-stimulated ARF1 GTP hydrolysis, GDP FP detection. AID 651572. 360,000 tested, 0.26% active;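 active = inhibition above a per-plate limit, mean inhibition of low control wells plus 3 SD, cut at about 25% in these data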;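 also: 0% = DMSO wells with enzyme and 100% = wells lacking Arfgap1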
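Material – truncated rat Arfgap1 GAP domain · Buffer or medium – HEPES-based buffer, pH 7.5 · Reagent – human ARF1(Δ1-17)-GTP substrate · Dosing – 16.5 µM single point, 1.26% DMSO · Schedule – GTP hydrolysis reaction 2 h at 25 °C · Technique – GDP detection by fluorescence polarization · Benchmarks – No-Arfgap1 wells (100%) versus DMSO full-reaction wells (0%) · Repeats – single replicate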
PAFAH1B3 inh – blocks human PAF acetylhydrolase 1B catalytic subunit 3. Q15102. recombinant PAFAH1B3, FP-rhodamine probe, fluorescence polarization. inhibition, % at 3.39 µM. 340,000 tested, 0.28% active. AID 492972;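 active = inhibition above the screen-wide average of all tested compounds plus 3 SD, cut at about 25% in these data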;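 also: 0% = enzyme with DMSO only and 100% = wells lacking PAFAH1B3 protein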
pPAFAH inh – pPAFAH (human) enzyme inhibition. Q13093. recombinant pPAFAH, FP-rhodamine probe fluorescence polarization. inhibition, % at 3.39 µM. 330,000 tested, 1.5% active. AID 463082;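 active = inhibition above the mean inhibition across the screen plus 3 SD, cut at about 25% in these data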;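 also: inhibitors block binding of the rhodamine activity-based probe so polarization drops; 0% = enzyme with DMSO and 100% = wells lacking pPAFAH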
Target sequence (Q13093 whole entry, looked up): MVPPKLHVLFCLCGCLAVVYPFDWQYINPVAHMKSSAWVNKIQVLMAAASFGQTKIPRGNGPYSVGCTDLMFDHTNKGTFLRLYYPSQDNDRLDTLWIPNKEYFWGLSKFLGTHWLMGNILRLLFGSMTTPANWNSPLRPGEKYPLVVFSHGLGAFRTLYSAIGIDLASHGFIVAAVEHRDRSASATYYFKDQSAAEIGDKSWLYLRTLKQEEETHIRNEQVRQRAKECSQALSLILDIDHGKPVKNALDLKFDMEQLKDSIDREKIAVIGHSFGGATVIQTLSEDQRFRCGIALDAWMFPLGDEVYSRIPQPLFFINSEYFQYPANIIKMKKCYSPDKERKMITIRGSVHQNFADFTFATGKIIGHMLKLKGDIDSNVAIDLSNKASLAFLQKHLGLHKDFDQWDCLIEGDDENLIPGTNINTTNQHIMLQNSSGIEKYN
The depositor's hits bear a star; nt = not tested or not shown.

SMILES | PAFAH1B2 inh | PAFAH2 inh | ASAP1 inh | ARFGAP1 inh | PAFAH1B3 inh | pPAFAH inh
COc1ccc(S(=O)(=O)Nc2ccc(-n3cccc3)cc2)cc1 | 1.9 | 8.9 | 10.2 | 13.6 | -0.4 | 28.1*
O=C(c1ccc(C(F)(F)F)cc1)N1CCN(S(=O)(=O)c2ccc3c(c2)OCCCO3)CC1 | 0.4 | -2.5 | 13.6 | -1.2 | 0.5 | 5.4
O=C(O)CN1C(=O)C2C3CC(C2C1=O)C1C(c2ccc(F)cc2)c2sc(=O)[nH]c2SC31 (stereo unspecified) | 54.4* | -2.4 | -1.5 | -11.2 | 8.6 | 2.8
CC1(C(=O)NS(=O)(=O)c2ccccc2Cl)CCN1C(=O)C1(c2ccc(Cl)cc2)CC1 (stereo unspecified) | nt | nt | -1.4 | -10.0 | nt | nt
CCN(CC)S(=O)(=O)c1cc(C(=O)OCC(=O)Nc2c(F)cccc2F)ccc1F | 0.4 | 28.5 | -4.9 | 9.1 | 7.4 | 32.5*
Cc1cc(/C=C2\SC(=S)NC2=O)c(C)n1C1CC1 | 3.0 | 11.9 | -13.7 | 11.2 | 8.8 | 31.7*
CCOC(=O)N1CCN(C2=C(NS(=O)(=O)c3ccccc3)C(=O)c3ccccc3C2=O)CC1 | 2.4 | -0.2 | 28.6* | 32.7* | 4.3 | 2.0
N#CCSc1nc(Nc2ccc3c(c2)OCO3)c2ccccc2n1 | 7.6 | 5.5 | nt | nt | 9.1 | 26.0*
COc1ccc(NS(=O)(=O)c2ccc(N3CCCC3)c(NC(=S)Nc3ccc(SC(F)F)cc3)c2)cc1 | 1.1 | 3.6 | -0.4 | 14.8 | -2.4 | 33.6*
CCCCCN(C(=O)Cc1c(C)n(CCCCC)c2ccccc12)c1ccc(Oc2cccnc2)c(C)c1 | nt | nt | 5.4 | -12.2 | nt | nt
Cc1c(OCC(=O)N[C@@H](CSCc2ccccc2)C(=O)O)ccc2c3c(c(=O)oc12)CCC3 | 24.4* | 13.1 | 3.8 | -17.4 | 1.7 | nt
O=C(Cn1c2ccc(F)cc2c2nc3n(c(=O)c21)CCS3)NCC1CCCO1 (stereo unspecified) | -0.7 | 2.3 | -6.5 | 7.4 | 1.6 | 0.2
COc1ccc(CNC(=O)CCSCc2cccc(F)c2)cc1 | 7.6 | 4.7 | -3.6 | -3.7 | 6.9 | 27.2*
O=C(Cc1ccc(F)cc1)OCC(=O)N1CCN(S(=O)(=O)c2ccc(Cl)cc2)CC1 | 12.6 | 11.4 | 5.8 | 2.8 | -5.2 | 32.8*
Cc1nnc(NC(=O)CCSc2ccccc2)s1 | 26.6* | -0.5 | -8.6 | 3.9 | 13.2 | -0.5
O=S(=O)(Nc1ccc(N2CCOCC2)cc1)c1c(F)cc(F)cc1Br | 3.3 | 8.2 | 3.7 | -1.1 | -3.1 | 19.2
CC(C)(C)NC(=O)COC(=O)c1ccc(Cl)nc1 | -2.5 | 1.9 | 10.7 | -5.2 | -0.8 | 5.7
Cc1cc(C)c2c(-n3cccc3)nn(C)c2n1 | 3.1 | -6.7 | 11.4 | 18.1 | 6.4 | 6.4
Cc1cccc(C)c1-n1c(C)nn(-c2ncc(C(F)(F)F)cc2Cl)c1=O | 3.9 | -2.2 | 1.0 | -2.8 | 5.3 | -1.7
CCCCNC(=O)C1(C)CCC(=O)N1CCOc1ccccc1 (stereo unspecified) | nt | nt | -5.2 | -0.2 | nt | nt
N#C/C(=N\Nc1ccc(S(=O)(=O)N2CCc3ccccc32)cc1)C(N)=S | 26.1* | 24.2 | 7.0 | 4.3 | 13.6 | 24.4
Cc1ccc(CCNS(=O)(=O)c2ccc3c(c2)N(C)CCO3)cc1 | 29.9* | 0.6 | 7.2 | -2.2 | 2.7 | 10.4
COc1cc2c3c(c1OC)C1(C=CC(=NO)C=C1)CC3N(C(C)=O)CC2 (stereo unspecified) | 3.1 | 6.4 | -3.4 | -2.0 | 6.8 | -3.8
Cc1cc(/C=C2/C(=O)N(C)C(=S)N2C)c(C)n1C1CC1 | -3.9 | -11.1 | 11.1 | 3.5 | -2.2 | 5.4
O=C(COc1cccnc1[N+](=O)[O-])c1ccc(Cl)s1 | 3.5 | 18.4 | 9.1 | -12.1 | 8.5 | 30.5*
